Screening results: PubChem, The Scripps Research Institute Molecular Screening Center
Hits are enriched below; roughly 0.58% of the tested compounds scored in any of these assays.
TRPML3 ag: human TRPML3 channel agonists, primary screen, cell-based, HEK293 TRPML3-YFP, Fluo-8 calcium fluorescence, 3 µM. actives 0.29% (n = 220,000). 100% = the carbachol control signal. activation, % at 3 µM. AID 1448, 2008. Mucolipin-3 (Homo sapiens), Q8TDD5;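 active = activation above its plate's cutoff, the mean activation of the plate's test wells plus 3 SD, cut at about 12% in these data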;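 also: 0% = DMSO only wells and 100% = carbachol wells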
Target sequence (Q8TDD5 whole entry, looked up): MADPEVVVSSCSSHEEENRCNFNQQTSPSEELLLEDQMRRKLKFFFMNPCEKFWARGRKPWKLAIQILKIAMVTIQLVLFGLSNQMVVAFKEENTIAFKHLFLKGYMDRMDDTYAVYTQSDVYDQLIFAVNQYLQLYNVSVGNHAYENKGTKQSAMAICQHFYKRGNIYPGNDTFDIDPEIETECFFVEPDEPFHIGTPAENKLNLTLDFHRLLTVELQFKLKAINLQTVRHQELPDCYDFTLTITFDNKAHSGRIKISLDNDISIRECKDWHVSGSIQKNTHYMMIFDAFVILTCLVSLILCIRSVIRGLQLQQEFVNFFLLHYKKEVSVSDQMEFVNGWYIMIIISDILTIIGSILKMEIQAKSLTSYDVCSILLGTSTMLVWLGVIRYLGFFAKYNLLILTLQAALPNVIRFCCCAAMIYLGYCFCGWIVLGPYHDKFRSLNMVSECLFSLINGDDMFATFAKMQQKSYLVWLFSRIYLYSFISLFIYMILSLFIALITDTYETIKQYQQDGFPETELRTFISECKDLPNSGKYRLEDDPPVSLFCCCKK
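Material: TRPML3-YFP stable HEK293 cells | Dosing: One concentration, 3 µM nominal, 0.3% DMSO | Timing: 125 s total fluorescence read per well | Technique: Fluo-8 calcium dye fluorescence, ex 470-495, em 515-575 nm | Measure: Percent activation from peak-to-basal fluorescence ratio, scaled between DMSO and carbachol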
OXTR potentiator: human OXTR potentiators, primary screen, fluorescence, CHO-OTR cells, Fluo-8 calcium | Oxytocin receptor (Homo sapiens), P30559 | Fluo-8 calcium fluorescence, potentiator mode; 0% = oxytocin EC15, 100% = EC100 | activation, % at 3 µM | actives 0.061% (n = 320,000) | AID 2445, 2010;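 active = activation above that plate's cutoff, the mean activation of tested compounds plus 3 SD, cut at about 6.6% in these data, passing the limit was not always enough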;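 also: 100% uses oxytocin at 75 nM as the full agonist control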
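Assay system: CHO cell line stably expressing human OTR. Reagent: EC15 oxytocin agonist. Dosing: single dose, 3.0 µM nominal final compound concentration. Timing: compound 6 min at room temperature before oxytocin, 100 s read. Signal: kinetic Fluo-8 calcium fluorescence. Controls: oxytocin EC15 low and EC100 high.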
OXTR ag: human OXTR agonists, primary screen, fluorescence, CHO-OTR cells, Fluo-8 calcium. activation, % at 3 µM. Fluo-8 calcium fluorescence; normalized: DMSO 0%, oxytocin 100%. actives 0.32% (n = 320,000);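 active = activation above the mean of all tested compounds plus 3 SD, cutoff set per screening run, cut at about 20% in these data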;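 also: peak over basal fluorescence ratio from a 100 s FLIPR kinetic read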
zfTRPN1 agonist: zebrafish TRPN1 channel agonists, primary screen, cell-based, HEK293, calcium fluorescence; AID 1424, 2008; transient receptor potential cation channel N1 (TRPN1/NompC), Danio rerio; HEK293 zebrafish TRPN1-YFP, Fluo-8 calcium fluorescence; 100% = response to 87 µM carbachol; activation, % at 3 µM; actives 0.18% (n = 220,000);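 active = activation above its plate's cutoff, the mean activation of test wells on that plate plus 3 SD, cut at about 19% in these data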;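 also: 0% = DMSO alone and 100% = 87 µM carbachol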
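Material – zebrafish TRPN1-YFP in HEK293 cells · Doses – 3 µM single point · Schedule – dye 1 h 37 °C plus 30 min RT · Signal – Fluo-8 calcium fluorescence, excitation 470-495 nm, emission 515-575 nm · Read-out – % activation versus carbachol response · Control set – carbachol high, DMSO low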
V1R ag counter: agonists of human V1a receptor, primary screen, counter-screen for OXTR agonist project, fluorescence, CHO-V1R cells. Vasopressin V1a receptor (Homo sapiens), P37288. actives 0.25% (n = 320,000). activation, % at 3 µM. AID 2797, 2010. Fluo-8 calcium fluorescence, agonist mode; 0% DMSO, 100% 3 nM vasopressin;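 active = activation above the mean activation of all tested compounds plus 3 SD, per screening run, cut at about 20% in these data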;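 also: signal is peak over basal fluorescence ratio across a 100 second FLIPR read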
OXTR ag confirm: human OXTR agonists, confirmation, fluorescence, CHO-OTR cells, triplicate | activation, % at 3 µM | actives 20% (n = 390) | Fluo-8 calcium fluorescence, agonist | shares compounds with OXTR ag | AID 434963, 2010;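 active = mean activation above about 20% derived from the earlier single-dose screen, limit read from the data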;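 also: peak over minimum fluorescence ratio per well during a 100 second FLIPR read; 0% = DMSO alone and 100% = oxytocin high control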
V1R ag counter 3x: V1a receptor agonists, calcium signal, counter-screen for OXTR agonist project, triplicate, fluorescence, CHO-V1R cells. shares compounds with OXTR ag. Fluo-8 calcium fluorescence. activation, % at 3 µM. actives 10% (n = 390);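 active = mean activation over triplicate exceeds the hit threshold set in the earlier primary screen, cut at about 20% in these data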;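 also: peak over basal fluorescence ratio within a 100 second read; 0% = DMSO alone and 100% = 3 nM vasopressin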
An asterisk follows results filed as active; · = not tested or not shown; ! = a repeat was not active.

SMILES | TRPML3 ag | OXTR potentiator | OXTR ag | zfTRPN1 agonist | V1R ag counter | OXTR ag confirm | V1R ag counter 3x
O=C(c1ccc(S(=O)(=O)Nc2ccc(F)cc2)cc1)N1CCN(c2ccccn2)CC1 | 6 | -16 | 21* | 10 | 13 | 14 | 12
CCn1c(=O)c(C(=O)Nc2ncccc2C)c(O)c2ccccc21 | 3 | -6 | 32* | 14 | 20 | 6 | 33*
COc1cccc(NC(=O)Nc2nc(SC(C)(C)C)ns2)c1 | · | -26 | 23* | · | 18 | 13 | 11
CCOC(=O)c1c(C)nc(C)c(C(=O)OCC)c1-c1ccccc1 | -1 | -2 | -1 | -1 | -2 | · | ·
COc1ccc(CNC(=O)c2cccnc2Sc2ccc(Cl)cc2)cc1 | -1 | -10 | 22* | 1 | 10 | 5 | 5
COc1ccc(/C=C2\CCc3ccccc3C2=O)cc1Cn1nc(C)cc1C | -1 | -16 | 23* | 0 | 20 | 5 | 3
CSc1ccc2c(c1)C(N1CCN(C)CC1)Cc1ccc(F)cc1S2 (stereo unspecified) | · | -8 | 26* | · | 10 | 4 | 1
COc1ccc(C(CCN2CCCC(C)C2)c2c(OC)cc(OC)c3c(-c4ccccc4)cc(=O)oc23)cc1 (stereo unspecified) | · | -12 | 22* | · | 16 | 2 | 3
CC(C)N(C(=O)Cn1cc(S(=O)(=O)CC(=O)NCc2ccc(F)cc2)c2ccccc21)C(C)C | · | -7 | 0 | · | 0 | · | ·
CCOC(=O)NC(NCc1cccc(C(F)(F)F)c1)(C(F)(F)F)C(F)(F)F | 1 | -10 | 25* | 1 | 0 | -1 | 0
CC1(C(=O)NC(=S)NNC(=O)c2ccncc2)CCCCC1 | 8 | -16 | 10 | 7 | 19 | · | ·
CC(=O)c1ccccc1NC(=O)COC(=O)CSCC(=O)Nc1cc(C)on1 | · | 2 | -1 | · | 1 | · | ·
COc1cc2cc(CCCOC(=O)CCCC(=O)O)oc(=O)c2cc1OC | · | -4 | 1 | · | 0 | · | ·
Cc1ccc(C(=O)OCC(=O)Nc2ccc3c(c2)OCO3)c(O)c1 | · | -8 | 5 | · | 6 | · | ·
COc1ccc(CCNCC(O)Cn2c3ccccc3c3ccccc32)cc1OC (stereo unspecified) | 4 | -11 | 23* | 6 | 15 | 24* | 4
CN(CC(=O)Nc1cccc(S(=O)(=O)NC2=NCCC2)c1)Cc1ccccc1Cl | · | 1 | 0 | · | 0 | · | ·
CN(C)c1ccc(/C=C/C(=O)c2cccnc2)cc1 | 33* | -19 | 90* | 43* | 86* | · | ·
CC(Oc1ccc(F)cc1)C(=O)Nc1ccc(S(=O)(=O)NC2=NCCCCC2)cc1 (stereo unspecified) | · | -12 | 25* | · | 15 | 28* | 20
O=C(COC(=O)CCc1ccc(S(=O)(=O)N2CCOCC2)cc1)NC(=O)NC1CCCCC1 | 2 | -9 | 5 | 2 | 5 | · | ·
COC(=O)C1=C(C)N(Cc2ccccc2)C(=NCc2cc(OC)c(OC)c(OC)c2)N[C@H]1c1cccc(F)c1 | · | -8 | 21* | · | 0 | 2 | 0
COc1ccc(C(=O)NNC(=S)NC(=O)/C=C/c2cccs2)cc1 | 0 | -7 | 3 | 2 | 1 | · | ·
O=C(CN1C(=O)C2C3CC(C(Br)C3Br)C2C1=O)N1CCOCC1 (stereo unspecified) | 1 | -8 | 2 | 1 | 0 | · | ·
O=C(O)c1ccc(N/N=C/c2cn(Cc3ccc(F)cc3)c3ccccc23)cc1 | -1 | -17 | 21* | 1 | 20 | 10 | 7
CN1CCN(C2Cc3ccccc3Sc3ccc(Cl)cc32)CC1 (stereo unspecified) | · | -4 | 9 | · | 4 | · | ·
O=C(Nc1nnc(-c2ccccc2Cl)o1)c1ccco1 | 0 | -5 | 0 | -1 | 0 | · | ·
SMILES | TRPML3 ag | OXTR potentiator | OXTR ag | zfTRPN1 agonist | V1R ag counter | OXTR ag confirm | V1R ag counter 3x
CC(C)(C)CC(C)(C)NCC(O)COc1ccc2c(c1)CCC2 (stereo unspecified) | 1 | -11 | 21* | 1 | 15 | 5 | 4
CC(=O)c1ccc(S(=O)(=O)Nc2ccc(C(=O)NCC(c3cccs3)N3CCOCC3)cc2)cc1 (stereo unspecified) | · | -8 | 1 | · | 2 | · | ·
CC1=NN2C(=N)/C(=C\c3cc(C)n(Cc4ccccc4)c3C)C(=O)N=C2S1 | 0 | -19 | 22* | 2 | 8 | 4 | 8
Cc1cc(Nc2ccccc2)nc(NCc2ccccc2)n1 | 2 | -16 | 13 | 3 | 13 | · | ·
N#C/C(=C\c1ccc(N2CCOCC2)o1)c1nc2ccccc2[nH]1 | 2 | -23 | 43* | 2 | 16 | 176* | 259*
Cc1cs/c(=N\N=C2CCCCC2)n1Cc1ccco1 | 1 | 3 | -1 | 2 | -1 | · | ·
CCC(=O)N1CCc2nc(-c3ccccc3)sc2C1 | · | 0 | 2 | · | 1 | · | ·
CCCCN(CCCC)c1ccc(C(=O)c2ccccc2C(=O)O)c(O)c1 | 1 | -12 | 34* | 2 | 16 | 4 | 3
COc1ccc2c(c1)[C@H]1[C@H](CO2)[C@H](c2ccccc2)[C@]2(C)C(=O)N[C@H](C)C(=O)N12 | · | 4 | 1 | · | 0 | · | ·
O=S(=O)(/N=C(/Nc1cccc2ccccc12)c1ccccc1)c1ccc(F)cc1 | · | -2 | -3 | · | 0 | · | ·
Oc1ccc(Cl)cc1CNCc1ccc(Cl)nc1 | · | -2 | 20* | · | 16 | 21* | 13
CCCCCCCCCCOC(=O)Cn1c(COc2cccc(C)c2)[n+](C)c2ccccc21 | · | -18 | 45* | · | 13 | 34* | 23*
CCN(CC(=O)NCc1cccs1)C(=O)c1ccc(S(=O)(=O)Nc2ccccc2Cl)cc1 | · | -3 | -1 | · | 0 | · | ·
O=c1oc2ccc3ccccc3c2cc1-c1nnc(-c2ccccc2)o1 | 1 | -8 | 1 | 3 | 0 | · | ·
Brc1ccc2[nH]c3c(N4CCc5ccccc5C4)ncnc3c2c1 | 2 | -21 | 24* | 4 | 10 | 7 | 8
O=C(Nc1nc(-c2nc3ccccc3s2)cs1)c1ccc(S(=O)(=O)N2CCOCC2)cc1 | 0 | -15 | 21* | 1 | 16 | 6 | 8
O=c1[nH][nH]c(C(F)(F)F)c1/C=N/N1CCOCC1 | 1 | -4 | 0 | 0 | 0 | · | ·
